{
  "source": "paper PMC2141641",
  "about": "(The Journal of Cell Biology, 1997)",
  "key": {"CD36 null animals": {"system": "CD36 null animals", "conditions": "ref Febbraio, M., O.V. Volpert, N.P. Bouck, and R.L. Silverstein, unpublished data; cited from earlier work"}, "[1]": {"system": "neovascularization in vivo", "conditions": "ref O'Reilly et al., 1994; cited from earlier work"}, "[2]": {"system": "Human dermal microvascular endothelial cells (HMVECs)", "assay": "Endothelial cell migration assay, HMVECs", "format": "cell-based", "conditions": "for inhibition of bFGF-induced HMVEC migration by other CD36 ligands / effect on migration when tested alone: 2 μg/ml", "procedure,_shortened": "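Human dermal microvascular cells (passages 6–9) were serum-starved and then migrated in a Boyden chamber 4 h at 37°C toward bFGF. Collagen I, LDL and copper-oxidized LDL were tested at 2 μg/ml, with or without 10 μg/ml anti-CD36 IgG added to both wells. Quadruplicate wells, two experiments. Counts were normalized to bFGF minus control-medium background. Two-tailed t test was run on raw data.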"}, "endothelial cells [3]": {"system": "endothelial cells", "conditions": "cited from earlier work"}, "[4]": {"system": "Bovine adrenal capillary endothelial cells (BCECs)", "assay": "Endothelial cell migration assay, BCECs", "format": "cell-based", "procedure,_shortened": "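Bovine adrenal capillary cells (DME, 10% donor calf serum, 1% endothelial mitogen; passage 15) were starved overnight in DME/0.1% BSA. 3 × 10^4 cells/well were attached 2 h at 37°C to a gelatinized membrane in an inverted Boyden chamber, then reinverted. GST–CD36 fusion proteins were preincubated with 2 nM TSP-1, warmed to room temperature, and added to the top wells. Migration to bFGF ran 4 h at 37°C. Migrated cells/10 high-power fields counted; normalized to bFGF minus background.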"}, "endothelial cells [5]": {"system": "endothelial cells", "conditions": "in vitro; ref Iruela-Arispe et al., 1991; DiPietro et al., 1994; Canfield and Schor, 1995; cited from earlier work"}, "endothelial cells [6]": {"system": "endothelial cells", "conditions": "in vitro; ref Tolsma et al., 1997; cited from earlier work"}, "CD36-transfected HUVECs [7]": {"system": "CD36-transfected HUVECs", "assay": "Migration assay of CD36-transfected HUVEC clones", "format": "cell-based, human", "conditions": "TSP-1 2 nM, bFGF", "procedure,_shortened": "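HUVECs at passage 2 were lipofected with a CD36 plasmid (30 μg DNA, 5 h, 37°C) and selected in 100 μg/ml G418. Cloned lines were checked for CD36 by flow cytometry. Clones migrated toward bFGF in a Boyden chamber (4 h, 37°C) with 2 nM TSP-1, with or without 10 μg/ml anti-CD36 antibody OKM-5. Four experiments; normalized to bFGF minus background.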"}, "[8]": {"system": "neovascularization, polyvinyl sponge", "conditions": "polyvinyl sponge assay; ref Good et al., 1990; Tolsma et al., 1993; cited from earlier work"}, "[9]": {"system": "Melanoma cells not transfected with CD36", "conditions": "ref Silverstein et al., 1992; cited from earlier work"}, "CD36": {"system": "CD36", "conditions": "cited from earlier work"}, "[10]": {"system": "neovascularization, rodent cornea", "conditions": "rodent cornea assay; ref Good et al., 1990; Tolsma et al., 1993; cited from earlier work"}, "CD36-transfected HUVECs [11]": {"system": "CD36-transfected HUVECs", "assay": "Tube formation assay in Matrigel, CD36-transfected HUVECs", "format": "cell-based, human", "conditions": "24 h at 37°C, endogenous TSP-1 expression by clones"}},
  "data": [
    {"substance": "Angiostatin", "values": [
      {"measurement": "inhibition of corneal neovascularization in CD36 null animals", "setting": "CD36 null animals", "value": "not by angiostatin is defective in CD36 null animals"},
      {"measurement": "inhibition of angiogenesis in vivo by angiostatin", "setting": "[1]", "value": "of angiogenesis in vivo"},
      {"measurement": "inhibition of HMVEC migration by angiostatin", "setting": "[2]; angiostatin 2 μg/ml, bFGF, control inhibitor", "value": "inhibition of endothelial cell migration by angiostatin"},
      {"measurement": "inhibition of endothelial cell migration in vitro by angiostatin", "setting": "endothelial cells [3]; ref Gately et al., 1996", "value": "well-established inhibitor of endothelial cell migration in vitro"}
    ]},
    {"substance": "FP93-120: GST–CD36 fusion protein containing the TSP-1 binding region, amino acids 93–120 (YRVRFLAKENVTQDAEDNTVSFLQPNGA; left off: GST, end not stated, kept) [reference compound]", "values": [
      {"measurement": "block of inhibition of migration by Col overlap peptide", "setting": "[4]; Col overlap 30 μM, bFGF, fusion protein preincubated 2 h at 4°C", "value": "blocked the inhibitory effects of Col overlap"}
    ]},
    {"substance": "Thrombospondin-1 [TSP-1]", "values": [
      {"measurement": "inhibition of corneal neovascularization in CD36 null animals", "setting": "CD36 null animals", "value": "defective in CD36 null animals"},
      {"measurement": "concentration inhibiting tube formation", "setting": "endothelial cells [5]", "value": "below 20 nM"},
      {"measurement": "concentration inhibiting lumen formation", "setting": "endothelial cells [6]", "value": "below 20 nM"},
      {"measurement": "TSP-1 inhibition of migration of CD36-transfected clone 35", "setting": "CD36-transfected HUVECs [7]; clone 35 (very low CD36)", "value": "refractory to TSP-1 inhibition"},
      {"measurement": "TSP-1 inhibition of migration of CD36-transfected clones 31 and 36", "setting": "CD36-transfected HUVECs [7]; clones 31 and 36 (higher CD36)", "value": "sensitive to TSP-1 inhibition"},
      {"measurement": "inhibition of bFGF-induced HMVEC migration by TSP-1", "setting": "[2]; TSP-1 2 nM", "value": "inhibition of bFGF-induced migration of HMVECs by TSP-1"},
      {"measurement": "prevention of neovascularization in vivo, polyvinyl sponge", "setting": "[8]", "value": "able to prevent neovascularization in vivo"},
      {"measurement": "TSP-1 binding to melanoma cells not transfected with CD36", "setting": "[9]", "value": "do not bind TSP-1"},
      {"measurement": "concentrations effective in vitro (inhibition of angiogenesis)", "setting": "endothelial cells [3]; ref Good et al., 1990, Tolsma et al., 1993", "value": "subnanomolar"},
      {"measurement": "concentration inhibiting endothelial cell migration (biphasic dose response)", "setting": "endothelial cells [3]; ref Taraboletti et al., 1990, Tolsma et al., 1993, Gao et al., 1996", "value": "less than 20 nM"},
      {"measurement": "inhibition of bFGF-induced migration by TSP-1, BCEC", "setting": "[4]; TSP-1 2 nM", "value": "TSP-1 inhibition of bFGF-induced migration"},
      {"measurement": "interaction of TSP-1 with CD36 amino acids 93–120", "setting": "CD36; minimal region of CD36, ref Pearce et al., 1995", "value": "specific, saturable, and reversible manner"},
      {"measurement": "prevention of neovascularization in vivo, rodent cornea", "setting": "[10]", "value": "able to prevent neovascularization in vivo"},
      {"measurement": "TSP-1 inhibition of tube formation after CD36 transfection", "setting": "CD36-transfected HUVECs [11]", "value": "became sensitive to TSP-1 inhibition of both migration and tube formation"}
    ]},
    {"substance": "glutathione-S-transferase [GST, reference compound]", "values": [
      {"measurement": "block of TSP-1 inhibition of bFGF-induced migration", "setting": "[4]; TSP-1 2 nM, fusion protein preincubated 2 h at 4°C, migration 4 h at 37°C", "value": "ineffective"}
    ]},
    {"substance": "human type I collagen [human collagen I]", "values": [
      {"measurement": "inhibition of bFGF-induced HMVEC migration by other CD36 ligands", "setting": "[2]", "value": "inhibited bFGF-induced HMVEC migration"},
      {"measurement": "effect on migration when tested alone", "setting": "[2]", "value": "no significant effect on migration"}
    ]},
    {"substance": "low-density lipoprotein [LDL]", "values": [
      {"measurement": "inhibition of bFGF-induced HMVEC migration by other CD36 ligands", "setting": "[2]", "value": "failed to influence HMVEC migration"},
      {"measurement": "effect on migration when tested alone", "setting": "[2]", "value": "no significant effect on migration"},
      {"measurement": "binding of unoxidized LDL to CD36", "setting": "CD36; ref Endemann et al., 1993", "value": "unable to bind CD36"}
    ]},
    {"substance": "oxidized low-density lipoprotein [OxLDL]", "values": [
      {"measurement": "inhibition of bFGF-induced HMVEC migration by other CD36 ligands", "setting": "[2]", "value": "inhibited bFGF-induced HMVEC migration"},
      {"measurement": "effect on migration when tested alone", "setting": "[2]", "value": "no significant effect on migration"},
      {"measurement": "concentration below which ineffective at inhibiting migration", "setting": "[2]; bFGF-induced HMVEC migration, data not shown", "value": "below 0.1 nM"}
    ]}
  ]
}
